PLK1 kinase inh: inhibitors of human PLK1 kinase; recombinant PLK1 kinase, TR-FRET peptide phosphorylation; P53350; inhibition, % at 10 µM; 97,000 compounds, 0.53% hits;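 active means inhibition of 50% or more in the single-concentration screen; inactive means inhibition below 50%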;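 further: 0% = DMSO max control and 100% = H-89 dihydrochloride min control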
LYP act: LYP (human) phosphatase activation. recombinant LYP, DiFMUP fluorescence; 0 = plate median, 100 = signal doubled. activation, % at 2 µM. 96,000 compounds, 0.11% hits. AID 697;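 active means activation at 2 µM above a set limit, the mean plus 5 SD, cut at about 37% in these data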
LYP inh 2: LYP (human) phosphatase inhibition; Q9Y2R2; recombinant LYP catalytic domain, DiFMUP fluorescence; inhibition, % at 2 µM; 96,000 compounds, 0.21% hits; AID 640;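 active means inhibition at 2 µM at or above a set limit, the screen mean plus 3 SD, cut at about 24% in these data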;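 further: 0% = DMSO with enzyme and 100% = enzyme fully blocked by orthovanadate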
Rev-RRE block: disrupts HIV-1 Rev binding to RRE RNA; 97,000 compounds, 0.79% hits; P05866; inhibition, % at 8 µM; Rev peptide-RRE RNA binding, FRET; AID 704;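 active means inhibition above the screen-wide mean plus 3 SD, cut at about 35% in these data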;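 further: 0% = median DMSO wells and 100% = median Neomycin B control wells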
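Test system: Cy5-tagged RRE RNA duplex with fluorescein-tagged Rev peptide | Read-out: % inhibition of FRET ratio versus controls | Probe or stimulus: Labelled Rev peptide | Incubation: 5 min RNA-compound premix plus 15 min binding step, 25 °C | Technique: FRET fluorescence readout | Benchmarks: DMSO low control, neomycin B high control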
Plk1 PBD FP: Plk1 (human) PBD binding inhibition. P53350. Plk1 PBD phosphopeptide binding, fluorescence polarization. inhibition, %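 (tested at about 20 µM)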. 97,000 compounds, 0.13% hits. AID 693; in the data active means inhibition above about 34%, passing the limit was not always enough
EphB4 ephrin blk: antagonists of human EphB4-ephrin-B2 interaction; P54760; EphB4 LBD / TNYL-RAW-Alexa532 peptide, fluorescence polarization; inhibition, % at 7 µM; 97,000 compounds, 0.15% hits;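 active means inhibition above the screen-wide mean inhibition plus 3 SD, cut at about 15% in these data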;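 further: 0% = DMSO wells and 100% = excess unlabeled TNYL-RAW peptide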
PLK1 confirm: PLK1 (human) kinase inhibition, confirmed; shares compounds with PLK1 kinase inh; recombinant PLK1 kinase, TR-FRET peptide phosphorylation; inhibition, % at 10 µM; 210 compounds, 20% hits;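 active means inhibition at or above 50% in each of two repeat confirmation tests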;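 further: 0% = DMSO max control and 100% = H-89 kinase-blocked min control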
Plk1 interf: Plk1 assay compound interference counter-screen hit; shares compounds with PLK1 kinase inh; Plk1 TR-FRET assay interference, compound added post-reaction; inhibition (interference), % at 10 µM; 210 tested, under 10 active;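 active means both duplicate runs show 50% or greater inhibition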;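 further: 0% = DMSO max control and 100% = H-89 min control inhibited reaction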
PBD redox DR: counter-screen for Plk1 PBD inhibitors: redox cycling H2O2 generation; AID 876; shares compounds with Plk1 PBD FP; DTT; EC50, µM; 120 tested, under 10 active; call rule not given here
* = called active by the depositor; / = no result shown; [ ] = remark or other dose. Most compounds without a hit are left out; they make up all but 2% or so of the library.

SMILES	PLK1 kinase inh	LYP act	LYP inh 2	Rev-RRE block	Plk1 PBD FP	EphB4 ephrin blk	others
COc1ccc(N=C2SCCCN2C)cc1	-12	-4	-1	2	0	5
CCOC(=O)c1nc2ccccc2c(=O)n1-c1cccc(C)c1	-8	-8	6	10	-34	5
COc1ccc(Cn2c(N)c(C(=O)NCc3ccco3)c3nc4ccccc4nc32)cc1	55*	-11	11	30	-19	8
CN1C(=O)C(=Cc2ccc(N3CCCCC3)o2)C(=O)N(C)C1=S	-23	-5	8	121*[fluorescence artefact?]	-168	-3
CCN(CC)CCCNC(=O)c1c(O)c2ccccc2n(Cc2ccccc2)c1=O	-6	-22	24*	3	-12	5
C=CCn1c(=O)c(C=Nc2cccc([N+](=O)[O-])c2)c(O)n(CCCC)c1=O	-12	-7	10	45*	4	4
O=C1NC(=O)N(c2ccc3c(c2)OCO3)C(=O)/C1=C/c1ccc(N2CCCCC2)o1	-40	5	-4	124*[fluorescence artefact?]	-81	-3
COc1ccc2c(c1)c(C(=O)CN1CCC3(CC1)OCCO3)c(C)n2Cc1ccccc1	-9	20	-18	10	-11	-7
CCOC(=O)c1c(-n2c(C)cc(/C=C3/C(=O)NC(=O)N(CC)C3=O)c2C)sc2c1CCCC2	-11	6	-8	6	-24	-10
CC(C)N1C(=O)/C(=C/C=C/c2ccco2)C(=O)N(Cc2ccco2)C1=O	-16	2	0	53*	-50	-5
CC1=C(C(=O)N2CCC3(CC2)OCCO3)C2(CCC(C)CC2)OC1=O (stereo unspecified)	-13	4	0	4	-14	20*
CCOc1ccc(-n2c(O)c(C=Nc3ccc(N(CC)CC)cc3)c(=O)[nH]c2=O)cc1	-22	-14	12	71*	-4	3
Cc1ccc(/C=C2/C(=O)NC(=O)N(CCc3ccc(F)cc3)C2=O)o1	-8	5	0	-3	-3	-4
CCOC(=O)c1c(C)[nH]c(C(=O)C(Cc2ccccc2)N(C)C)c1C (stereo unspecified)	-9	-9	10	4	-3	2
CCOC(=O)c1c(-n2c(C)cc(C=C3C(=O)NC(=S)NC3=O)c2C)sc2c1CCCC2	-27	-24	29*	41*	42	2
CCOCCCn1c(N)c(C(=O)Nc2sc3c(c2C(=O)OC)CCCC3)c2nc3ccccc3nc21	12	-12	11	49*	-20	-5
CCn1c(O)c(C=Nc2ccc(N3CCOCC3)c(Br)c2)c(=O)n(CC)c1=S	-6	-12	12	27	-35	0
CN(C)C(=O)Oc1ccc(-c2nnco2)cc1	78*	/	/	4	-8	3	PLK1 confirm=-11;Plk1 interf=-58
CCn1c(O)c(C(=O)CC2NCCc3ccccc32)c(=O)n(CC)c1=S (stereo unspecified)	-10	5	-7	48*	-1	-2
CCOc1cc(/C=C2/C(=O)NC(=O)N(c3ccc(CC)cc3)C2=O)ccc1OC(=O)c1cccs1	-14	-4	4	9	2	-6
CN1CCc2nc3ccc(F)cc3c(C(N)=O)c2C1	-2	2	1	13	2	-2
CCN1CCN(Cc2cc(OC)c(OC)cc2[N+](=O)[O-])CC1	-6	11	-8	5	-7	-11
CCn1c(O)c(C=Nc2ccc(N3CCOCC3)cc2)c(=O)n(CC)c1=S	-4	-5	4	98*[fluorescence artefact?]	1	16*
Cc1ccccc1-n1c(C)nc2sccc2c1=O	-1	-2	4	2	48	-11
CCN1/C(=C\C=C\C2=[N+](CC)c3ccccc3C2(C)C)C(C)(C)c2ccccc21	53*	6	-3	57*[fluorescence artefact?]	-77	-88
SMILES	PLK1 kinase inh	LYP act	LYP inh 2	Rev-RRE block	Plk1 PBD FP	EphB4 ephrin blk	others
Cc1ccnc(-n2c(C)cc(C=C3C(=O)N(C)C(=S)N(C)C3=O)c2C)c1	-8	-6	4	52*	12	-5
Cc1ccc(-n2c(O)c(C=NCCN3CCOCC3)c(=O)[nH]c2=O)cc1	-34	-2	3	6	44*	-5	PBD redox DR=>50
CCN(CC)c1ccc(N=Cc2c(O)n(-c3ccccc3C)c(=O)[nH]c2=O)cc1	-15	-9	7	66*	-22	-1
CCOc1ccc(N=Cc2c(O)n(C(C)(C)C)c(=O)[nH]c2=O)cc1	-14	-6	8	6	1	-1
CCOC(=O)c1c(NC(=O)c2c(N)n(CCCOC)c3nc4ccccc4nc23)sc2c1CCCC2	-8	17	-14	7	4	2
CCCCN1C(=O)C(C2c3ccccc3C(=O)N2Cc2ccccc2)C(=O)NC1=S (stereo unspecified)	-9	6	-9	-1	-15	-3
O=C(c1c[nH]cc1-c1ccccc1)c1cccc2ccccc12	-9	12	-10	3	-7	2
FC(F)(F)c1cccc(-n2nnnc2C2(N3CCOCC3)CCCCC2)c1	-6	13	-8	-3	0	-5
CN(Cc1ccccc1)C(=C(Cl)Cl)/C(=C1/NCCN1Cc1ccc(Cl)nc1)[N+](=O)[O-]	12	-8	8	20	-11	-2

High-throughput results (PubChem)
